Data set [1] in a line: Cytotoxicity against human IMR90 cells after 24 hrs by MTT assay. It is filed as cell-based, IMR-90. As to conditions: read-out: ID50. In a few lines:
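IMR-90 embryonic fibroblasts (ATCC) were grown in DMEM with 10% FCS and 1% glutamine at 37 °C, 5% CO2. Cells were plated at 4 or 8×10^3/well and attached overnight. They were treated 24 h, in duplicate, with compounds from methanol stocks diluted in medium, with a methanol blank. MTT (5 mg/mL stock) was added for 4 h, formazan dissolved in DMSO, and read at 550 nm.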

The nature of data set [2]: Cytotoxicity against HUVEC after 24 hrs by MTT assay. Type of data set: cell-based. To be noted: human, read-out: ID50. In short, it runs like this:
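Primary HUVEC from newborns, grown in DMEM/medium 199 with 20% FCS, 10 mM HEPES, heparin and ECGS at 37 °C, 5% CO2. Cells were seeded at 4 or 8×10^3/well and attached overnight. Compounds were added from methanol solutions diluted in medium, with a methanol blank, for 24 h in duplicate. MTT (5 mg/mL stock) was added for 4 h, formazan dissolved in DMSO, and A550 read.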

The test system of data set [3] is HT-1080. Kind of data set: Cytotoxicity against human HT1080 cells after 24 hrs by MTT assay. As to conditions: HT-1080, 24 h, read-out: ID50 (the source's name). It is filed as functional. In short, it runs like this: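 HT-1080 cells (ATCC) were kept in DMEM with 10% FCS, 1% glutamine and 1% vitamins at 37 °C, 5% CO2. Cells were seeded at 4 or 8×10^3/well and attached overnight, then exposed for 24 h in duplicate to methanol-dissolved compounds diluted in medium, with a methanol blank. MTT (5 mg/mL stock) was given for 4 h, formazan solubilized in DMSO, and absorbance read at 550 nm.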

The nature of data set [4]: Cytotoxicity against human Hs 578T cells after 24 hrs by MTT assay. As to conditions: read-out: ID50 (the source's name). Type of data set: functional. In short, it runs like this: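 Hs578T cells (ATCC) were maintained in DMEM with 10% FCS, 1% glutamine and 10 μg/mL insulin. Cells were seeded at 4 or 8×10^3/well and allowed to adhere overnight at 37 °C. They were exposed 24 h, in duplicate, to compounds in methanol diluted with medium, with a methanol blank. MTT (5 mg/mL stock) was added for 4 h, formazan dissolved in DMSO, and A550 measured.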

Data set [5] can be described thus: Cytotoxicity against human U87MG cells after 24 hrs by MTT assay. As to conditions: U-87 MG, read-out: ID50 (the source's name). Type of data set: functional, U-87MG ATCC. In a few lines: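 U87-MG glioblastoma cells (ATCC) were grown in MEM with 10% FCS, 1% sodium pyruvate and 1% nonessential amino acids. Cells were seeded at 4 or 8×10^3/well and adhered overnight at 37 °C. They were exposed 24 h, in duplicate, to methanol-dissolved compounds diluted in medium, with a methanol blank. MTT (5 mg/mL stock) was added for 4 h, formazan dissolved in DMSO, and absorbance read at 550 nm.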

Data set [6] relates to MDA-MB-231. Nature of the data set: Cytotoxicity against human MDA-MB-231 cells after 24 hrs by MTT assay. Type of data set: functional. To be noted: MDA-MB-231, 24 h, read-out: ID50 (the source's name). In a few lines:
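MDA-MB-231 cells (ATCC) were cultured in Leibovitz's L-15 with 10% FCS. Cells were seeded at 4 or 8×10^3/well and attached overnight at 37 °C. Compounds dissolved in methanol and diluted in medium were added for 24 h in duplicate, with a methanol blank. MTT (5 mg/mL stock) was added for 4 h, formazan taken up in DMSO, and A550 recorded.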

Converted amounts (≈) assume the structure as drawn. A value given as a limit tells only on which side of the number the result lay.

As for `CC1(C)C[C@](C)(CO)c2c1ccc(CO)c2CO`, the CC50 at 24 h in data set [1] and in data set [2] was more than 10 µg/mL throughout. The IC50 in data set [3], in data set [4], in data set [5] and in data set [6] was more than 10 µg/mL in each case.

As for `CC(=O)O[C@H]1C[C@@H](C)[C@@H]2COC[C@@]3(C)CC(C)(C)[C@H]1[C@]23O`, the CC50 at 24 h in data set [1] and in data set [2] was more than 10 µg/mL throughout. The IC50 in data set [3], in data set [4], in data set [5] and in data set [6] was more than 10 µg/mL throughout.

With `Cc1ccc2c(c1CO)[C@@](C)(CO)C[C@@]2(C)CO`, the CC50 at 24 h in data set [1] and in data set [2] was more than 10 µg/mL throughout. In addition, the IC50 in data set [3], in data set [4], in data set [5] and in data set [6] was more than 10 µg/mL each time.

Consider `CC(=O)O[C@H]1C[C@@H](C)[C@@H](C=O)[C@@]2(O)[C@@H]1C(C)(C)C[C@]2(C)C=O`, for which the CC50 at 24 h in data set [1] and in data set [2] was 10 µg/mL (≈ 32.2 µM) each time. In addition, the IC50 was 10 µg/mL (≈ 32.2 µM) in data set [3], 5 µg/mL (≈ 16.1 µM) in data set [4], 5 µg/mL (≈ 16.1 µM) in data set [5] and 1 µg/mL (≈ 3.22 µM) in data set [6].

For `CC(=O)O[C@H]1C[C@@H](C)[C@@H]2[C@H](O)OC[C@@]3(C)CC(C)(C)[C@H]1[C@]23O`, the CC50 at 24 h in data set [1] and in data set [2] was more than 10 µg/mL throughout. In addition, the IC50 in data set [3], in data set [4], in data set [5] and in data set [6] was more than 10 µg/mL each time.

`CC(=O)O[C@H]1C[C@@H](C)[C@H](C=O)[C@]2(O)[C@@H]1C(C)(C)C[C@@]2(C)C=O`: the figures for the CC50 at 24 h in data set [1] and in data set [2] were 10 µg/mL (≈ 32.2 µM) and 5 µg/mL (≈ 16.1 µM), respectively. The IC50 was determined as 5 µg/mL (≈ 16.1 µM) in data set [3], 1 µg/mL (≈ 3.22 µM) in data set [4], 1 µg/mL (≈ 3.22 µM) in data set [5] and 0.1 µg/mL (≈ 0.322 µM) in data set [6].

For the compound `Cc1ccc2c(c1C=O)[C@@](C)(C=O)CC2(C)C`, the values for the CC50 at 24 h in data set [1] and in data set [2] were 10 µg/mL (≈ 43.4 µM) and 5 µg/mL (≈ 21.7 µM), respectively. For the same compound, the IC50 in data set [3] was 1 µg/mL (≈ 4.34 µM); in data set [4], 1 µg/mL (≈ 4.34 µM); in data set [5] it was 5 µg/mL (≈ 21.7 µM); in data set [6], 10 µg/mL (≈ 43.4 µM).

`CC(=O)O[C@H]1C[C@@H](C)[C@H](C(=O)O)[C@@]2(O)[C@@H]1C(C)(C)C[C@]2(C)C=O`: the CC50 at 24 h in data set [1] and in data set [2] was more than 10 µg/mL throughout. Also, the IC50 in data set [3], in data set [4], in data set [5] and in data set [6] was more than 10 µg/mL each time.

Consider `C[C@@H]1C[C@H](O)[C@H]2C(C)(C)C[C@]3(C)COC[C@@H]1[C@@]23O`, for which the CC50 at 24 h in data set [1] and in data set [2] was more than 10 µg/mL each time. In addition, the IC50 in data set [3], in data set [4], in data set [5] and in data set [6] was more than 10 µg/mL throughout.

As for `CC(=O)O[C@H]1C[C@@H](C)[C@@H]2COC(C)(C)OC[C@@]3(C)CC(C)(C)[C@H]1[C@]23O`, the CC50 at 24 h in data set [1] and in data set [2] was more than 10 µg/mL each time. In addition, the IC50 in data set [3], in data set [4], in data set [5] and in data set [6] was more than 10 µg/mL each time.

Consider `CC(=O)O[C@H]1C[C@@H](C)[C@@H]2C(=O)OC[C@@]3(C)CC(C)(C)[C@H]1[C@]23O`, for which the CC50 at 24 h in data set [1] and in data set [2] was more than 10 µg/mL each time. For the same compound, the IC50 in data set [3], in data set [4], in data set [5] and in data set [6] was more than 10 µg/mL throughout.

`C[C@@H]1CC=C2C(=C1C=O)[C@@](C)(C=O)CC2(C)C`: the CC50 at 24 h in data set [1] and in data set [2] was 1 µg/mL (≈ 4.3 µM) in each case. Also, the IC50 in data set [3] was 1 µg/mL (≈ 4.3 µM); in data set [4], 1 µg/mL (≈ 4.3 µM); in data set [5], 1 µg/mL (≈ 4.3 µM); in data set [6], 0.1 µg/mL (≈ 0.43 µM).

Consider `CC(=O)O[C@H]1C[C@@H](C)[C@@H]2[C@@H](O)[C@H](O)[C@@]3(C)CC(C)(C)[C@H]1[C@]23O`, for which the CC50 at 24 h in data set [1] and in data set [2] was more than 10 µg/mL throughout. For the same compound, the IC50 in data set [3], in data set [4], in data set [5] and in data set [6] was more than 10 µg/mL each time.

For `CC(=O)O[C@H]1C[C@@H](C)[C@H](CO)C2=C1C(C)(C)C[C@]2(C)CO`, the CC50 at 24 h in data set [1] and in data set [2] was more than 10 µg/mL in each case. In addition, the IC50 in data set [3], in data set [4], in data set [5] and in data set [6] was more than 10 µg/mL in each case.

On to `CC(=O)O[C@H]1C[C@@H](C)[C@@H]2COC(=O)[C@@]3(C)CC(C)(C)[C@H]1[C@]23O`, for which the CC50 at 24 h in data set [1] and in data set [2] was more than 10 µg/mL throughout. The IC50 in data set [3], in data set [4], in data set [5] and in data set [6] was more than 10 µg/mL in each case.

Turning to `CC(=O)O[C@H]1C[C@@H](C)[C@H](C=O)[C@@]2(O)[C@@H]1C(C)(C)C[C@]2(C)C=O` [BOTRYDIAL], the CC50 at 24 h in data set [1] stood at 10 µg/mL (≈ 32.2 µM); in data set [2], 1 µg/mL (≈ 3.22 µM). The IC50 in data set [3], in data set [4], in data set [5] and in data set [6] was 1 µg/mL (≈ 3.22 µM) in each case.

Regarding `CC(=O)O[C@H]1C[C@@H](C)[C@H](C(=O)O)[C@@]2(O)[C@@H]1C(C)(C)C[C@]2(C)C(=O)O` [BOTRYDIOIC ACID], the CC50 at 24 h in data set [1] and in data set [2] was more than 10 µg/mL throughout. In addition, the IC50 in data set [3], in data set [4], in data set [5] and in data set [6] was more than 10 µg/mL each time.

For the compound `CC(=O)O[C@H]1C[C@@H](C)[C@H](CO)[C@@]2(O)[C@@H]1C(C)(C)C[C@]2(C)CO` [BOTRYDIOL], the CC50 at 24 h in data set [1] and in data set [2] was more than 10 µg/mL each time. Also, the IC50 in data set [3], in data set [4], in data set [5] and in data set [6] was more than 10 µg/mL throughout.

Regarding `CC(=O)O[C@H]1C[C@@H](C)C(C=O)=C2[C@@H]1C(C)(C)C[C@]2(C)CO` [BOTRYENALOL], the CC50 at 24 h in data set [1] and in data set [2] was more than 10 µg/mL in each case. The IC50 in data set [3], in data set [4], in data set [5] and in data set [6] was more than 10 µg/mL throughout.

On to `CC(=O)O[C@H]1C[C@@H](C)C(C=O)=C2[C@@H]1C(C)(C)C[C@]2(C)C=O` [BOTRYENEDIAL], for which the figures for the CC50 at 24 h in data set [1] and in data set [2] were more than 10 µg/mL and 10 µg/mL (≈ 34.2 µM), respectively. The IC50 in data set [3], in data set [4], in data set [5] and in data set [6] was 10 µg/mL (≈ 34.2 µM) throughout.

`CC(=O)O[C@H]1C[C@@H](C)[C@H](C(=O)O)[C@@]2(O)[C@@H]1C(C)(C)C[C@]2(C)CO` [BOTRYOLOIC ACID]: the CC50 at 24 h in data set [1] and in data set [2] was more than 10 µg/mL each time. Moreover, the IC50 in data set [3], in data set [4], in data set [5] and in data set [6] was more than 10 µg/mL each time.

For the origin of these results see ChEMBL document CHEMBL1150672, “Chemical transformations on botryane skeleton. Effect on the cytotoxic activity” (J Nat Prod, 2003).
